Assay results taken from ChEMBL document CHEMBL1146453, “Insecticidal sesquiterpene pyridine alkaloids from Maytenus chiapensis” (J Nat Prod, 2004).
Converted amounts (≈) assume the structure as drawn. The source made the active and inactive calls. The rule behind the calls is not given here.

Legend:
Myzus persicae = experiment: Antifeedant activity against Myzus persicae; type: functional, organism-based
Outline: (§1)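 Choice feeding test on sixth-instar S. littoralis larvae and apterous adult M. persicae. Larvae reared on artificial diet, aphids on bell pepper plants, both at 22 ± 1 °C, >70% RH, 16:8 h L:D. Read-out is percent feeding inhibition (larvae) or settling inhibition (aphids). Actives above 50% went to dose–response, with EC50 taken from linear regression of %FR or %SI on log dose.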

Spodoptera littoralis [1] = experiment: Antifeedant activity against Spodoptera littoralis L6 larvae treated orally; type: functional, organism-based
Outline: (§2)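 Sixth-instar S. littoralis larvae reared on artificial diet at 22 ± 1 °C, >70% RH, 16:8 h L:D, dosed orally. Food consumption and biomass gain were recorded. Post-ingestive effects were tested by ANCOVA of biomass gain with food consumption as covariate.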

[2] = Cytotoxicity against Spodoptera frugiperda Sf9 cells by MTT assay; type: cell-based; details: read-out: LD50 (the source's name)
Outline: (§3)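 Sf9 cells (S. frugiperda pupal ovarian tissue) and CHO cells were cultured and scored for viability by an adapted MTT colorimetric assay. LD50, the dose giving 50% viability, was calculated for active compounds.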

Spodoptera littoralis [3] = experiment: Antifeedant activity against Spodoptera littoralis L6 larvae; type: functional, organism-based; outline: as §1
Spodoptera littoralis [4] = experiment: Antifeedant activity against Spodoptera littoralis L6 larvae assessed as biomass gain relative to control; type: functional; design: concentration or dose not given beside the values; outline: as §2
Spodoptera littoralis [5] = experiment: Antifeedant activity against Spodoptera littoralis L6 larvae assessed as nutritional consumption relative to control; type: functional; design: concentration or dose not given beside the values; outline: as §2
[6] = Cytotoxicity against CHO cells by MTT assay; type: cell-based, Cricetulus griseus; details: chinese hamster, read-out: LD50 (the source's name); outline: as §3

Row | Compound | Activity (Myzus persicae) | Activity (Spodoptera littoralis [1]) | CC50 [2] | EC50 (Spodoptera littoralis [3]) | Activity (Spodoptera littoralis [4]) | Activity (Spodoptera littoralis [5]) | CC50 [6]
1 | CC(=O)OC[C@]12[C@H](OC(C)=O)[C@H](OC(C)=O)[C@@H]3[C@@H](OC(C)=O)[C@@]14O[C@@]3(C)COC(=O)c1cccnc1CCC(C)(O)C(=O)O[C@@H]([C@H](OC(=O)c1ccccc1)[C@@H]2OC(=O)c1ccccc1)[C@]4(C)O (some centres not stated) | inactive | inactive | > 100 µg/mL | 3.9 ×10⁻² ug/cm2 | 96% | 87% | > 100 µg/mL
2 | CC(=O)OC[C@]12[C@H](OC(C)=O)[C@H](OC(C)=O)[C@@H]3[C@@H](OC(C)=O)[C@@]14O[C@@]3(C)COC(=O)c1cccnc1C(C)C(C)C(=O)O[C@@H]([C@H](O)[C@@H]2OC(C)=O)[C@]4(C)O (some centres not stated) | inactive | – | 57.5 µg/mL (≈ 75.3 µM) | > 50 microg/cm2 | 101% | 94% | > 100 µg/mL
3 | CC(=O)OC[C@]12[C@H](OC(C)=O)C(=O)[C@@H]3[C@@H](OC(C)=O)[C@@]14O[C@@]3(C)COC(=O)c1cccnc1CCC(C)(O)C(=O)O[C@@H]([C@H](OC(=O)c1ccccc1)[C@@H]2OC(=O)c1ccccc1)[C@]4(C)O (some centres not stated) | inactive | inactive | 78.7 µg/mL (≈ 87.2 µM) | 6.6 ×10⁻² ug/cm2 | 93% | 92% | > 100 µg/mL
4 | CC(=O)OC[C@]12[C@H](OC(C)=O)C(=O)[C@@H]3[C@@H](OC(C)=O)[C@@]14O[C@@]3(C)COC(=O)c1cccnc1CCC(C)(O)C(=O)O[C@@H]([C@H](OC(=O)c1ccccc1)[C@@H]2OC(C)=O)[C@]4(C)O (some centres not stated) [ALATAMINE] | inactive | inactive | > 100 µg/mL | 5.2 ×10⁻³ ug/cm2 | 118% | 117% | > 100 µg/mL
5 | CC(=O)OC[C@]12[C@H](OC(C)=O)[C@H](OC(C)=O)[C@@H]3[C@@H](OC(C)=O)[C@@]14O[C@@]3(C)COC(=O)c1cccnc1CCC(C)(O)C(=O)O[C@@H]([C@H](OC(C)=O)[C@@H]2OC(C)=O)[C@]4(C)O (some centres not stated) [ALATUSININE] | inactive | inactive | 73.2 µg/mL (≈ 89.1 µM) | 1.6 ×10⁻⁴ ug/cm2 | 111% | 125% | > 100 µg/mL
6 | CC(=O)OC[C@]12[C@H](OC(C)=O)[C@H](OC(C)=O)[C@@H]3[C@@H](OC(C)=O)[C@@]14O[C@@]3(C)COC(=O)c1cccnc1C(C)C(C)C(=O)O[C@@H]([C@H](O)[C@@H]2OC(=O)c1ccccc1)[C@]4(C)O (some centres not stated) [EBENIFOLINE E I] | inactive | inactive | 78.8 µg/mL (≈ 95.4 µM) | 0.72 microg/cm2 | 83% | 81% | > 100 µg/mL
7 | CC(=O)OC[C@]12[C@H](OC(C)=O)[C@H](OC(C)=O)[C@@H]3[C@@H](OC(C)=O)[C@@]14O[C@@]3(C)COC(=O)c1cccnc1CCC(C)C(=O)O[C@@H]([C@H](OC(C)=O)[C@@H]2OC(C)=O)[C@]4(C)O (some centres not stated) [EUONINE] | inactive | inactive | 48.4 µg/mL (≈ 60 µM) | 1.8 ×10⁻⁴ ug/cm2 | 98% | 111% | > 100 µg/mL
8 | CC(=O)OC[C@]12[C@H](OC(C)=O)[C@H](OC(C)=O)[C@@H]3[C@@H](OC(C)=O)[C@@]14O[C@@]3(C)COC(=O)c1cccnc1C(C)C(C)C(=O)O[C@@H]([C@H](OC(C)=O)[C@@H]2OC(C)=O)[C@]4(C)O (some centres not stated) [EUONYMINE] | inactive | – | 49.6 µg/mL (≈ 61.6 µM) | > 50 microg/cm2 | 105% | 102% | > 100 µg/mL
9 | CC(=O)OC[C@]12[C@H](OC(C)=O)[C@H](OC(C)=O)[C@@H]3[C@@H](OC(C)=O)[C@@]14O[C@@]3(C)COC(=O)c1cccnc1C(C)C(C)C(=O)O[C@@H]([C@H](OC(C)=O)[C@@H]2OC(=O)c1ccccc1)[C@]4(C)O (some centres not stated) [MAYTEINE] | inactive | – | > 100 µg/mL | > 50 microg/cm2 | 112% | 146% | > 100 µg/mL
10 | CC(=O)OC[C@]12[C@H](OC(C)=O)[C@H](OC(C)=O)[C@@H]3[C@@H](OC(C)=O)[C@@]14O[C@@]3(C)COC(=O)c1cccnc1CCC(C)(O)C(=O)O[C@@H]([C@H](OC(=O)c1ccccc1)[C@@H]2OC(C)=O)[C@]4(C)O (some centres not stated) [WILFORDINE] | inactive | inactive | 86.2 µg/mL (≈ 97.6 µM) | 2.3 ×10⁻⁴ ug/cm2 | 93% | 109% | > 100 µg/mL
